Reference: ChEMBL document CHEMBL3046951, “Volatile constituents from the leaves of Callicarpa japonica Thunb. and their antibacterial activities” (2004)

Tests used:
Format in all cases: functional
Escherichia coli [1] = experiment: Antimicrobial activity against Escherichia coli O157:H7 ATCC 43894 assessed as growth inhibition rate at 12 mg/l after 72 hr by spectrophotometry; details: O157:H7 ATCC 43894, 72 h, read-out: GI
Listeria monocytogenes [2] = experiment: Antimicrobial activity against Listeria monocytogenes ATCC 19111 assessed as growth inhibition rate at 24 mg/l after 72 hr by spectrophotometry; details: ATCC 19111, 72 h, read-out: GI
In short: (§1)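 L. monocytogenes was grown at 30 °C in tryptic soy broth, subcultured for 18 h, and exposed to pure volatile compounds (>95% purity). Growth was followed by Bioscreen C optical density every 24 h for 72 h against a 10% Tween 80 control.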

Staphylococcus aureus [3] = experiment: Antimicrobial activity against Staphylococcus aureus ATCC 25923 assessed as growth inhibition rate at 0.03 mg/l after 72 hr by spectrophotometry; details: ATCC 25923, 72 h, read-out: GI
Salmonella typhimurium [4] = experiment: Antimicrobial activity against Salmonella enterica subsp. enterica serovar Typhimurium ATCC 14028 assessed as growth inhibition rate at 1.2 mg/l after 72 hr by spectrophotometry; details: ATCC 14028, 72 h, read-out: GI
In short: (§2)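 Authentic volatiles (>95% purity; 2,4-heptadienal 90%) tested against 18 h subcultures. Growth media: E. coli O157:H7 and S. aureus in tryptic soy broth at 37 °C; L. monocytogenes in tryptic soy broth at 30 °C; V. parahaemolyticus in tryptic soy broth + 3% NaCl at 37 °C; S. typhimurium in nutrient broth at 30 °C. Bioscreen C OD every 24 h for 72 h versus 10% Tween 80 control.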

Vibrio parahaemolyticus [5] = experiment: Antimicrobial activity against Vibrio parahaemolyticus ATCC 33844 assessed as growth inhibition rate at 24 mg/l after 72 hr by spectrophotometry; details: ATCC 33844, 72 h, read-out: GI
Listeria monocytogenes [6] = experiment: Antimicrobial activity against Listeria monocytogenes ATCC 19111 assessed as growth inhibition rate at 0.03 mg/l after 72 hr by spectrophotometry; details: ATCC 19111, 72 h, read-out: GI; in short: as §1
Listeria monocytogenes [7] = experiment: Antimicrobial activity against Listeria monocytogenes ATCC 19111 assessed as growth inhibition rate at 0.24 mg/l after 72 hr by spectrophotometry; details: ATCC 19111, 72 h, read-out: GI; in short: as §1
Vibrio parahaemolyticus [8] = experiment: Antimicrobial activity against Vibrio parahaemolyticus ATCC 33844 assessed as growth inhibition rate at 0.03 mg/l after 72 hr by spectrophotometry; details: ATCC 33844, 72 h, read-out: GI
Salmonella typhimurium [9] = experiment: Antimicrobial activity against Salmonella enterica subsp. enterica serovar Typhimurium ATCC 14028 assessed as growth inhibition rate at 2.4 mg/l after 72 hr by spectrophotometry; details: ATCC 14028, 72 h, read-out: GI
In short: (§3)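 Salmonella Typhimurium ATCC 14028 grown in nutrient broth at 30 °C, precultured 24 h, then subcultured 1:100 for 18 h before testing. Single volatile compounds (>95% pure) were added. OD was read every 24 h over 72 h in a Bioscreen C, with 10% Tween 80 as the comparison control.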

Escherichia coli [10] = experiment: Antimicrobial activity against Escherichia coli O157:H7 ATCC 43894 assessed as growth inhibition rate at 24 mg/l after 72 hr by spectrophotometry; details: O157:H7 ATCC 43894, 72 h, read-out: GI
Bacillus cereus [11] = experiment: Antimicrobial activity against Bacillus cereus ATCC 11778 assessed as growth inhibition rate at 24 mg/l after 72 hr by spectrophotometry; details: ATCC 11778, 72 h, read-out: GI
In short: (§4)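 Pure volatile compounds (purity >95%; one at 90%) were tested against B. cereus ATCC 11778. The strain was grown at 30 °C in nutrient broth for 24 h, then subcultured for 18 h. Optical density was read in a Bioscreen C every 24 h for 72 h, with 10% Tween 80 as the control.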

Vibrio parahaemolyticus [12] = experiment: Antimicrobial activity against Vibrio parahaemolyticus ATCC 33844 assessed as growth inhibition rate at 1.2 mg/l after 72 hr by spectrophotometry; details: ATCC 33844, 72 h, read-out: GI; in short: as §2
Vibrio parahaemolyticus [13] = experiment: Antimicrobial activity against Vibrio parahaemolyticus ATCC 33844 assessed as growth inhibition rate at 0.24 mg/l after 72 hr by spectrophotometry; details: ATCC 33844, 72 h, read-out: GI
Salmonella typhimurium [14] = experiment: Antimicrobial activity against Salmonella enterica subsp. enterica serovar Typhimurium ATCC 14028 assessed as growth inhibition rate at 12 mg/l after 72 hr by spectrophotometry; details: ATCC 14028, 72 h, read-out: GI; in short: as §3
Salmonella typhimurium [15] = experiment: Antimicrobial activity against Salmonella enterica subsp. enterica serovar Typhimurium ATCC 14028 assessed as growth inhibition rate at 24 mg/l after 72 hr by spectrophotometry; details: ATCC 14028, 72 h, read-out: GI; in short: as §3
Vibrio parahaemolyticus [16] = experiment: Antimicrobial activity against Vibrio parahaemolyticus ATCC 33844 assessed as growth inhibition rate at 12 mg/l after 72 hr by spectrophotometry; details: ATCC 33844, 72 h, read-out: GI
Staphylococcus aureus [17] = experiment: Antimicrobial activity against Staphylococcus aureus ATCC 25923 assessed as growth inhibition rate at 0.24 mg/l after 72 hr by spectrophotometry; details: ATCC 25923, 72 h, read-out: GI
Salmonella typhimurium [18] = experiment: Antimicrobial activity against Salmonella enterica subsp. enterica serovar Typhimurium ATCC 14028 assessed as growth inhibition rate at 0.24 mg/l after 72 hr by spectrophotometry; details: ATCC 14028, 72 h, read-out: GI; in short: as §3
Listeria monocytogenes [19] = experiment: Antimicrobial activity against Listeria monocytogenes ATCC 19111 assessed as growth inhibition rate at 1.2 mg/l after 72 hr by spectrophotometry; details: ATCC 19111, 72 h, read-out: GI; in short: as §2
Bacillus cereus [20] = experiment: Antimicrobial activity against Bacillus cereus ATCC 11778 assessed as growth inhibition rate at 0.24 mg/l after 72 hr by spectrophotometry; details: ATCC 11778, 72 h, read-out: GI; in short: as §4
Escherichia coli [21] = experiment: Antimicrobial activity against Escherichia coli O157:H7 ATCC 43894 assessed as growth inhibition rate at 0.24 mg/l after 72 hr by spectrophotometry; details: O157:H7 ATCC 43894, 72 h, read-out: GI
Escherichia coli [22] = experiment: Antimicrobial activity against Escherichia coli O157:H7 ATCC 43894 assessed as growth inhibition rate at 1.2 mg/l after 72 hr by spectrophotometry; details: O157:H7 ATCC 43894, 72 h, read-out: GI
Listeria monocytogenes [23] = experiment: Antimicrobial activity against Listeria monocytogenes ATCC 19111 assessed as growth inhibition rate at 12 mg/l after 72 hr by spectrophotometry; details: ATCC 19111, 72 h, read-out: GI; in short: as §1
Staphylococcus aureus [24] = experiment: Antimicrobial activity against Staphylococcus aureus ATCC 25923 assessed as growth inhibition rate at 2.4 mg/l after 72 hr by spectrophotometry; details: ATCC 25923, 72 h, read-out: GI
Bacillus cereus [25] = experiment: Antimicrobial activity against Bacillus cereus ATCC 11778 assessed as growth inhibition rate at 0.03 mg/l after 72 hr by spectrophotometry; details: ATCC 11778, 72 h, read-out: GI; in short: as §4
Escherichia coli [26] = experiment: Antimicrobial activity against Escherichia coli O157:H7 ATCC 43894 assessed as growth inhibition rate at 0.03 mg/l after 72 hr by spectrophotometry; details: O157:H7 ATCC 43894, 72 h, read-out: GI
Vibrio parahaemolyticus [27] = experiment: Antimicrobial activity against Vibrio parahaemolyticus ATCC 33844 assessed as growth inhibition rate at 2.4 mg/l after 72 hr by spectrophotometry; details: ATCC 33844, 72 h, read-out: GI
Listeria monocytogenes [28] = experiment: Antimicrobial activity against Listeria monocytogenes ATCC 19111 assessed as growth inhibition rate at 2.4 mg/l after 72 hr by spectrophotometry; details: ATCC 19111, 72 h, read-out: GI; in short: as §1
Bacillus cereus [29] = experiment: Antimicrobial activity against Bacillus cereus ATCC 11778 assessed as growth inhibition rate at 1.2 mg/l after 72 hr by spectrophotometry; details: ATCC 11778, 72 h, read-out: GI
In short: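 Pure volatile compounds (>95% purity; 2,4-heptadienal 90%) identified in the leaf extract were tested against B. cereus ATCC 11778 in nutrient broth at 30 °C. The inoculum was grown 24 h, then subcultured (0.1 mL into 9.9 mL) for 18 h. Optical density was read in a Bioscreen C every 24 h for 72 h against a 10% Tween 80 control.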

Bacillus cereus [30] = experiment: Antimicrobial activity against Bacillus cereus ATCC 11778 assessed as growth inhibition rate at 2.4 mg/l after 72 hr by spectrophotometry; details: ATCC 11778, 72 h, read-out: GI; in short: as §4
Bacillus cereus [31] = experiment: Antimicrobial activity against Bacillus cereus ATCC 11778 assessed as growth inhibition rate at 12 mg/l after 72 hr by spectrophotometry; details: ATCC 11778, 72 h, read-out: GI; in short: as §4
Staphylococcus aureus [32] = experiment: Antimicrobial activity against Staphylococcus aureus ATCC 25923 assessed as growth inhibition rate at 24 mg/l after 72 hr by spectrophotometry; details: ATCC 25923, 72 h, read-out: GI
Escherichia coli [33] = experiment: Antimicrobial activity against Escherichia coli O157:H7 ATCC 43894 assessed as growth inhibition rate at 2.4 mg/l after 72 hr by spectrophotometry; details: O157:H7 ATCC 43894, 72 h, read-out: GI
Staphylococcus aureus [34] = experiment: Antimicrobial activity against Staphylococcus aureus ATCC 25923 assessed as growth inhibition rate at 1.2 mg/l after 72 hr by spectrophotometry; details: ATCC 25923, 72 h, read-out: GI; in short: as §2
Salmonella typhimurium [35] = experiment: Antimicrobial activity against Salmonella enterica subsp. enterica serovar Typhimurium ATCC 14028 assessed as growth inhibition rate at 0.03 mg/l after 72 hr by spectrophotometry; details: ATCC 14028, 72 h, read-out: GI; in short: as §3
Staphylococcus aureus [36] = experiment: Antimicrobial activity against Staphylococcus aureus ATCC 25923 assessed as growth inhibition rate at 12 mg/l after 72 hr by spectrophotometry; details: ATCC 25923, 72 h, read-out: GI

In the case of `C[C@@H]1CC[C@@H]2[C@@H]1[C@H]1[C@@H](CC[C@]2(C)O)C1(C)C` [(-)-EPIGLOBULOL], the inhibition of growth at 12 µg/mL (Escherichia coli [1]) is reported as 22.6%, the inhibition of growth at 24 µg/mL (Listeria monocytogenes [2]) is reported as 94.3% and the inhibition of growth at 0.03 µg/mL (Staphylococcus aureus [3]) is reported as 1.7%. It also gave an inhibition of growth at 1.2 µg/mL (Salmonella typhimurium [4]) of 4.4%, an inhibition of growth at 24 µg/mL (Vibrio parahaemolyticus [5]) of 65.8% and an inhibition of growth at 0.03 µg/mL (Listeria monocytogenes [6]) of 5.8%. It also gave an inhibition of growth at 0.24 µg/mL (Listeria monocytogenes [7]) of 6.1%, an inhibition of growth at 0.03 µg/mL (Vibrio parahaemolyticus [8]) of 3.1% and an inhibition of growth at 2.4 µg/mL (Salmonella typhimurium [9]) of 4.9%. The inhibition of growth at 24 µg/mL (Escherichia coli [10]) was 26.3%, the inhibition of growth at 24 µg/mL (Bacillus cereus [11]) was 95.7% and the inhibition of growth at 1.2 µg/mL (Vibrio parahaemolyticus [12]) was 11.1%. It also gave an inhibition of growth at 0.24 µg/mL (Vibrio parahaemolyticus [13]) of 11.4%, an inhibition of growth at 12 µg/mL (Salmonella typhimurium [14]) of 39.1% and an inhibition of growth at 24 µg/mL (Salmonella typhimurium [15]) of 58.1%. For the same compound, the inhibition of growth at 12 µg/mL (Vibrio parahaemolyticus [16]) was 61.2%, the inhibition of growth at 0.24 µg/mL (Staphylococcus aureus [17]) was 2.6% and the inhibition of growth at 0.24 µg/mL (Salmonella typhimurium [18]) was 3.9%. The inhibition of growth at 1.2 µg/mL (Listeria monocytogenes [19]) was 8.2%, the inhibition of growth at 0.24 µg/mL (Bacillus cereus [20]) was 8.2% and the inhibition of growth at 0.24 µg/mL (Escherichia coli [21]) was 0.7%. For the same compound, the inhibition of growth at 1.2 µg/mL (Escherichia coli [22]) was 0.9%, the inhibition of growth at 12 µg/mL (Listeria monocytogenes [23]) was 92% and the inhibition of growth at 2.4 µg/mL (Staphylococcus aureus [24]) was 5.9%. It also gave an inhibition of growth at 0.03 µg/mL (Bacillus cereus [25]) of 0.6%, an inhibition of growth at 0.03 µg/mL (Escherichia coli [26]) of 0.3% and an inhibition of growth at 2.4 µg/mL (Vibrio parahaemolyticus [27]) of 11.7%. For the same compound, the inhibition of growth at 2.4 µg/mL (Listeria monocytogenes [28]) was 10.1%, the inhibition of growth at 1.2 µg/mL (Bacillus cereus [29]) was 13.9% and the inhibition of growth at 2.4 µg/mL (Bacillus cereus [30]) was 18.6%. For the same compound, the inhibition of growth at 12 µg/mL (Bacillus cereus [31]) was 63.6%, the inhibition of growth at 24 µg/mL (Staphylococcus aureus [32]) was 99.6% and the inhibition of growth at 2.4 µg/mL (Escherichia coli [33]) was 2.1%. For the same compound, the inhibition of growth at 1.2 µg/mL (Staphylococcus aureus [34]) was 5.8%, the inhibition of growth at 0.03 µg/mL (Salmonella typhimurium [35]) was 2.2% and the inhibition of growth at 12 µg/mL (Staphylococcus aureus [36]) was 99.4%.
